Experimental data taken from ChEMBL document CHEMBL2057165, “Synthesis and antiviral properties of novel 7-heterocyclic substituted 7-deaza-adenine nucleoside inhibitors of Hepatitis C NS5B polymerase” (Bioorg Med Chem, 2012).

Columns and labels:
Hepatitis C virus = experiment: Antiviral activity against Hepatitis C virus genotype 1b infected in human HBI10A cells assessed as inhibition of viral replication in presence of 10% FBS; type: functional, organism-based, Hepacivirus hominis
Outline: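 HBI10A hepatoma cells stably carrying a genotype 1b subgenomic bicistronic HCV replicon; EC50 measured in the presence of 10% fetal bovine serum; mean of ≥3 experiments, SD within 20%.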

[1] = Prodrug activation in hamsters liver assessed as NMP formation at 10 mg/kg; type: organism-based; parameters: dose 10 mg/kg; conditions: cricetinae, in vivo
Outline: (§1)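 Prodrug dosed at 10 mg/Kg in hamster; liver analysed for NTP and NMP species.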

[2] = Prodrug activation in hamsters liver assessed as NTP formation at 10 mg/kg; type: organism-based; parameters: dose 10 mg/kg; conditions: cricetinae, in vivo; outline: as §1
[3] = Inhibition of Hepatitis C virus NS5B polymerase; parameters: species or system Hepacivirus hominis
Outline: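 Nucleoside triphosphates tested in an NS5B polymerization assay on a heteromeric RNA template; IC50 given as mean of ≥3 experiments, SD within 20%.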

Nucleic Acid = experiment: Ratio of drug level in nucleotide triphosphate level in liver to parent compound level in plasma in Wistar Han rat at 20 mg/kg, iv measured after 3 to 12 hrs; type: ADME, organism-based; parameters: dose 20 mg/kg, route intravenous; conditions: in vivo
Outline: (§2)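 Wistar Han rats given 20 mg/Kg intravenously; NTP in liver measured up to 12 h after dosing, at 3, 6 and 12 h (nmol/g); parent nucleoside measured in plasma, and liver NTP/plasma nucleoside ratio computed at each timepoint.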

Liver [4] = experiment: Drug uptake in Wistar Han rat liver assessed as nucleotide triphosphate level per gram of tissue at 20 mg/kg, iv measured after 3 hrs; type: ADME, organism-based; parameters: dose 20 mg/kg, route intravenous; conditions: in vivo; outline: as §2
Liver [5] = experiment: Drug uptake in Wistar Han rat liver assessed as nucleotide triphosphate level per gram of tissue at 20 mg/kg, po measured after 12 hrs; type: ADME, organism-based; parameters: dose 20 mg/kg, route oral; conditions: in vivo
Outline: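 Wistar Han rats dosed orally at 20 mg/Kg; NTP in liver measured 12 h after dosing, in nmol/g.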

Liver [6] = experiment: Drug uptake in Wistar Han rat liver assessed as nucleotide triphosphate level per gram of tissue at 20 mg/kg, iv measured after 6 hrs; type: ADME, organism-based; parameters: dose 20 mg/kg, route intravenous; conditions: in vivo; outline: as §2
[7] = Oral bioavailability in Wistar Han rat at 1 mg/kg; type: ADME, organism-based; conditions: in vivo
Outline: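 Pharmacokinetics in Wistar Han rats after 1 mg/Kg given intravenously and orally; parent nucleoside followed in plasma to derive clearance, volume of distribution and oral bioavailability (F).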

Liver [8] = experiment: Drug uptake in Wistar Han rat liver assessed as nucleotide triphosphate level per gram of tissue at 20 mg/kg, iv measured after 12 hrs; type: ADME, organism-based; parameters: dose 20 mg/kg, route intravenous; conditions: in vivo; outline: as §2
[9] = Inhibition of human DNA polymerase gamma
[10] = Inhibition of human DNA polymerase alpha
[11] = Inhibition of human DNA polymerase beta

Structure (SMILES)	EC50 (Hepatitis C virus)	IC50 [3]	further results
CCOC(=O)[C@@H](C)NP(=O)(OC[C@H]1O[C@@H](n2cc(-c3ccn[nH]3)c3c(N)ncnc32)[C@](C)(F)[C@@H]1O)Oc1ccccc1 (stereo partly drawn)	> 50 µM	–	Drug metabolism [1]: Active; Drug metabolism [2]: Not Active
CCOC(=O)[C@@H](C)NP(=O)(OC[C@H]1O[C@@H](n2cc(-c3ccn[nH]3)c3c(N)ncnc32)[C@](C)(O)[C@@H]1O)Oc1ccccc1 (stereo partly drawn)	1.8 µM	–	–
C[C@@]1(O)[C@H](O)[C@@H](COP(=O)(O)OP(=O)(O)OP(=O)(O)O)O[C@H]1n1ccc2c(N)ncnc21	–	0.1 µM	–
C[C@@]1(O)[C@H](O)[C@@H](CO)O[C@H]1n1cc(-c2cc[nH]n2)c2c(N)ncnc21	> 100 µM	–	–
C[C@@]1(O)[C@H](O)[C@@H](COP(=O)(O)OP(=O)(O)OP(=O)(O)O)O[C@H]1n1cc(-c2cc[nH]n2)c2c(N)ncnc21	–	0.1 µM	IC50 [9]: > 10 µM; IC50 [10]: > 10 µM; IC50 [11]: > 10 µM
C[C@@]1(O)[C@H](O)[C@@H](COP(=O)(O)OP(=O)(O)OP(=O)(O)O)O[C@H]1n1cc(-c2cn[nH]c2)c2c(N)ncnc21	–	8.4 µM	–
C[C@@]1(O)[C@H](O)[C@@H](COP(=O)(O)OP(=O)(O)OP(=O)(O)O)O[C@H]1n1cc(-c2ncccn2)c2c(N)ncnc21	–	12 µM	–
C[C@@]1(O)[C@H](O)[C@@H](COP(=O)(O)OP(=O)(O)OP(=O)(O)O)O[C@H]1n1cc(-c2ncco2)c2c(N)ncnc21	–	0.5 µM	–
Cn1cc(-c2cn([C@@H]3O[C@H](COP(=O)(O)OP(=O)(O)OP(=O)(O)O)[C@@H](O)[C@@]3(C)O)c3ncnc(N)c23)nn1	–	8.4 µM	–
C[C@@]1(O)[C@H](O)[C@@H](COP(=O)(O)OP(=O)(O)OP(=O)(O)O)O[C@H]1n1cc(-c2ncon2)c2c(N)ncnc21	–	0.5 µM	IC50 [9]: > 10 µM; IC50 [10]: > 10 µM; IC50 [11]: > 10 µM
Cc1noc(-c2cn([C@@H]3O[C@H](COP(=O)(O)OP(=O)(O)OP(=O)(O)O)[C@@H](O)[C@@]3(C)O)c3ncnc(N)c23)n1	–	8.4 µM	–
C[C@@]1(O)[C@H](O)[C@@H](COP(=O)(O)OP(=O)(O)OP(=O)(O)O)O[C@H]1n1cc(-c2nnco2)c2c(N)ncnc21	–	> 95 µM	–
C[C@@]1(F)[C@H](O)[C@@H](COP(=O)(O)OP(=O)(O)OP(=O)(O)O)O[C@H]1n1cc(-c2ncco2)c2c(N)ncnc21	–	0.3 µM	–
C[C@@]1(F)[C@H](O)[C@@H](COP(=O)(O)OP(=O)(O)OP(=O)(O)O)O[C@H]1n1cc(-c2ccn[nH]2)c2c(N)ncnc21	–	0.07 µM	IC50 [9]: > 10 µM; IC50 [10]: > 10 µM; IC50 [11]: > 10 µM
C[C@@]1(O)[C@H](O)[C@@H](CO)O[C@H]1n1ccc2c(N)ncnc21 [BETA-2'-C-METHYL-7-DEAZA-ADENOSINE]	0.3 µM	–	–

The next lines start with results.

EC50 (Hepatitis C virus)	IC50 [3]	Structure (SMILES)	further results
46 µM	–	C[C@@]1(O)[C@H](O)[C@@H](CO)O[C@H]1n1cc(-c2nnco2)c2c(N)ncnc21	–
30 µM	–	C[C@@]1(O)[C@H](O)[C@@H](CO)O[C@H]1n1cc(-c2cn[nH]c2)c2c(N)ncnc21	–
> 100 µM	–	C[C@@]1(O)[C@H](O)[C@@H](CO)O[C@H]1n1cc(-c2ncccn2)c2c(N)ncnc21	–
7.8 µM	–	C[C@@]1(O)[C@H](O)[C@@H](CO)O[C@H]1n1cc(-c2ncco2)c2c(N)ncnc21	–
42 µM	–	Cn1cc(-c2cn([C@@H]3O[C@H](CO)[C@@H](O)[C@@]3(C)O)c3ncnc(N)c23)nn1	–
1.9 µM	–	C[C@@]1(O)[C@H](O)[C@@H](CO)O[C@H]1n1cc(-c2ncon2)c2c(N)ncnc21	Ratio (Nucleic Acid): 20; Drug uptake (Liver [4]): 11.9 nmol/g; Drug uptake (Liver [5]): 0.4 nmol/g; Drug uptake (Liver [6]): 3.9 nmol/g; bioavailability [7]: 14.7%; Drug uptake (Liver [8]): 0.5 nmol/g
42 µM	–	Cc1noc(-c2cn([C@@H]3O[C@H](CO)[C@@H](O)[C@@]3(C)O)c3ncnc(N)c23)n1	–
41 µM	–	C[C@@]1(F)[C@H](O)[C@@H](CO)O[C@H]1n1cc(-c2ncon2)c2c(N)ncnc21	–
37 µM	–	C[C@@]1(F)[C@H](O)[C@@H](CO)O[C@H]1n1cc(-c2ncco2)c2c(N)ncnc21	–
35 µM	–	C[C@@]1(F)[C@H](O)[C@@H](CO)O[C@H]1n1cc(-c2ccn[nH]2)c2c(N)ncnc21	–
–	0.4 µM	C[C@@]1(F)[C@H](O)[C@@H](COP(=O)(O)OP(=O)(O)OP(=O)(O)O)O[C@H]1n1cc(-c2ncon2)c2c(N)ncnc21	–
